From ChEMBL document CHEMBL4266040, “Structure-Based Engineering of Irreversible Inhibitors against Histone Lysine Demethylase KDM5A” (J Med Chem, 2018)
Active and inactive are the calls of the source. The calls are words filed in the database; no cut-off is given here.

Legend:
[1] = biological target: T1, Lysine-specific demethylase 5A (Homo sapiens, UniProt P29375); assay: Inhibition of KDM5A in human MCF7 cells assessed as effect on H3K27me3 methylation levels at 1 to 10 uM after 30 hrs by Western blot analysis; format: cell-based
T1 sequence (P29375 whole entry): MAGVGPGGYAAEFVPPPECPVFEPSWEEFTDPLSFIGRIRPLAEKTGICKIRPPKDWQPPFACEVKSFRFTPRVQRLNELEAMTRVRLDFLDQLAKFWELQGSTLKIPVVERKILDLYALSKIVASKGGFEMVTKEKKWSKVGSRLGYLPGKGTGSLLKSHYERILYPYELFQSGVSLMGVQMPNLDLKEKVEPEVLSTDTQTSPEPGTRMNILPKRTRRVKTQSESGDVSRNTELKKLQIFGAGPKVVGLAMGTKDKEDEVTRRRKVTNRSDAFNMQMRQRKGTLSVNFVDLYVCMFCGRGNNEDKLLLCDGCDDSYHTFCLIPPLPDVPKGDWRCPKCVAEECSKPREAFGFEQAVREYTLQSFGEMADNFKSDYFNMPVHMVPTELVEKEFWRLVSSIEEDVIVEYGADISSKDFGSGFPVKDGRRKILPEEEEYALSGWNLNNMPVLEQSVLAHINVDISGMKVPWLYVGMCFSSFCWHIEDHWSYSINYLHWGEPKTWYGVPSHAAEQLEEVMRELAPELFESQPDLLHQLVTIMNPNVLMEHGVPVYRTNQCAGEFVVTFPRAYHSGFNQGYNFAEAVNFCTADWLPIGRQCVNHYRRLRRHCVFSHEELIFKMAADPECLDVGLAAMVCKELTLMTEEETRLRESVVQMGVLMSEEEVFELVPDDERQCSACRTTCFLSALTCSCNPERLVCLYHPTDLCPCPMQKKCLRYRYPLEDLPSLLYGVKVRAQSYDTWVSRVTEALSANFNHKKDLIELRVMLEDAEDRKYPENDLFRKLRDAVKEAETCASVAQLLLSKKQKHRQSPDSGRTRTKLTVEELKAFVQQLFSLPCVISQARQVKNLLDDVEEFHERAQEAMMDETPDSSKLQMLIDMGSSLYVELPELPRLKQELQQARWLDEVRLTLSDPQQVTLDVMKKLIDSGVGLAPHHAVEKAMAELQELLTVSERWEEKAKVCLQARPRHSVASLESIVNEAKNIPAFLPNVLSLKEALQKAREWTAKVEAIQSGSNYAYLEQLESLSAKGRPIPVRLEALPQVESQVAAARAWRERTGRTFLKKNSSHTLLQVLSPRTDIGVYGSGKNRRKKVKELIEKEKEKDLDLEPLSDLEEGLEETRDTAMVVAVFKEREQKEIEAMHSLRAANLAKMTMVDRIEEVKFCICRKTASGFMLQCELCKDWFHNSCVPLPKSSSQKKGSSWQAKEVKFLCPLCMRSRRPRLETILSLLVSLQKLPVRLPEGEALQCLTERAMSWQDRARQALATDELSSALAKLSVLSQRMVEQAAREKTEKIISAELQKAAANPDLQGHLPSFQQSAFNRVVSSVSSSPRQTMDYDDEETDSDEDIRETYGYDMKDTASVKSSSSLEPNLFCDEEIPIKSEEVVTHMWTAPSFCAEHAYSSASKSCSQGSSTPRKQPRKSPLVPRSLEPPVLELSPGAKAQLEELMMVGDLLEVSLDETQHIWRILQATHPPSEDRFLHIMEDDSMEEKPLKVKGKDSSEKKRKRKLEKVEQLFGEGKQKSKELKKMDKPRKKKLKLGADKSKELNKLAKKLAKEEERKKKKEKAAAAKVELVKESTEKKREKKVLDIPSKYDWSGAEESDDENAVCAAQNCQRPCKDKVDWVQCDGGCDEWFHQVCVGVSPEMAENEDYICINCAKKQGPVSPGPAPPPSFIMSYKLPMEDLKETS
Method in brief: (§1)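 MCF7 breast cancer cells were exposed to compound, with a 0.1% DMSO control, for 30 or 48 h. Total cell lysates were then probed by Western blot with antibodies to histone methylation marks.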

[2] = biological target: T1, Lysine-specific demethylase 5A; assay: Inhibition of KDM5A in human MCF7 cells assessed as effect on H3K4me3 methylation levels at 1 to 10 uM after 30 hrs by Western blot analysis; format: cell-based; method in brief: as §1
[3] = biological target: T1, Lysine-specific demethylase 5A; assay: Irreversible inhibition of 0.4 uM KDM5A ARID/PhD1 domain deletion mutant (1 to 739 residues) (unknown origin) using 100 uM alpha-KG by succinate-glo demethylase assay
Method in brief: (§2)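 Succinate-Glo run with KDM5A(1−739)ΔAP at varied enzyme concentration and 100 μM αKG. H3(1−24)K4me3 60 μM, Fe(II) 10 μM, ascorbate 100 μM, HEPES pH 8.0, 5% DMSO.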

[4] = biological target: T1, Lysine-specific demethylase 5A; assay: Binding affinity to KDM5A ARID/PhD1 domain deletion mutant (1 to 588 residues) (unknown origin) assessed as covalent modification of enzyme at 0.5 mM after 30 mins by ESI-tandem-MS analysis
[5] = biological target: T1, Lysine-specific demethylase 5A; assay: Irreversible inhibition of 1.6 uM KDM5A ARID/PhD1 domain deletion mutant (1 to 739 residues) (unknown origin) using 100 uM alpha-KG by succinate-glo demethylase assay; method in brief: as §2
[6] = Effective permeability of the compound at pH 7.4 by PAMPA; format: ADME; conditions: for Papp: read-out: Peff
Method in brief: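 PAMPA with a lipid/dodecane artificial membrane and pH 7.4 buffer in donor and acceptor wells. Compounds diluted from 10 mM DMSO stock to 0.05 mM final, 0.5% DMSO. Donor stirred during a 30 min permeation at room temperature. Donor and acceptor concentrations read by UV. Permeability given in 10−6 cm s−1: >100 high, 10–100 moderate, <10 low.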

[7] = biological target: T1, Lysine-specific demethylase 5A; assay: Irreversible inhibition of 0.8 uM KDM5A ARID/PhD1 domain deletion mutant (1 to 739 residues) (unknown origin) using 100 uM alpha-KG by succinate-glo demethylase assay; method in brief: as §2
Homo sapiens [8] = organism: Homo sapiens; assay: Selectivity ratio of IC50 for recombinant KDM4A (1 to 350 residues) (unknown origin) to IC50 for recombinant KDM5B ARID/PhD1 domain deletion (1 to 755 residues) (unknown origin)
Method in brief: (§3)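 AlphaLISA using antibody to H3K4 (KDM5B) or H3K9 (KDM4A) methylation to detect demethylation of enzyme-specific histone peptides. Both enzymes are recombinant catalytic domains from E. coli, tested at the same enzyme concentration.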

[9] = biological target: T1, Lysine-specific demethylase 5A; assay: Irreversible inhibition of KDM5A ARID/PhD1 domain deletion mutant (1 to 739 residues) (unknown origin) using 100 uM alpha-KG by succinate-glo demethylase assay
Method in brief: (§4)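 KDM5A(1−739)ΔAP (0.8 μM) preincubated 20 min with 2-fold serial dilutions of compound. Reaction started with αKG (10, 100 or 1000 μM) and H3(1−24)K4me3 (60 μM), 10 μM (NH4)2Fe(SO4)2, 100 μM ascorbate, 50 mM HEPES pH 8.0, 5% DMSO. Run 10 min at ambient temperature, n = 3; succinate read by Succinate-Glo luminescence.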

[10] = biological target: T1, Lysine-specific demethylase 5A; assay: Irreversible inhibition of KDM5A ARID/PhD1 domain deletion mutant (1 to 739 residues) (unknown origin)
Method in brief: (§5)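 KDM5A (0.8 μM) preincubated with five inhibitor concentrations (0.01–5 μM). At each time point, mixture added to H3 peptide (60 μM) and αKG (100 μM) and stopped after 7 min. Log % remaining activity plotted against preincubation time; negative slopes fitted by nonlinear regression against [I] to give kinact and KI.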

[11] = biological target: T1, Lysine-specific demethylase 5A; assay: Irreversible inhibition of KDM5A ARID/PhD1 domain deletion mutant (1 to 739 residues) (unknown origin) at 100 uM using alpha-KG measured after 4 times of buffer exchange by succinate-glo demethylase assay
Method in brief: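 Enzyme–inhibitor complex preformed ([E] = 5 μM, initial [I] = 100 μM), then four buffer exchanges before Succinate-Glo activity measurement.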

[12] = biological target: T1, Lysine-specific demethylase 5A; assay: Irreversible inhibition of KDM5A ARID/PhD1 domain deletion mutant (1 to 739 residues) (unknown origin) using 10 uM alpha-KG by succinate-glo demethylase assay; method in brief: as §4
[13] = biological target: T2, Lysine-specific demethylase 4A (Homo sapiens, UniProt O75164); assay: Irreversible inhibition of recombinant KDM4A (1 to 350 residues) (unknown origin) expressed in Escherichia coli using H3 (1 to 21 residues) K9me3 as substrate preincubated for 10 mins followed by substrate/alphaKG/(NH4)2Fe(SO4)2 addition measured after 1 hr by alphaLISA assay; method in brief: as §3
T2 sequence (O75164 whole entry): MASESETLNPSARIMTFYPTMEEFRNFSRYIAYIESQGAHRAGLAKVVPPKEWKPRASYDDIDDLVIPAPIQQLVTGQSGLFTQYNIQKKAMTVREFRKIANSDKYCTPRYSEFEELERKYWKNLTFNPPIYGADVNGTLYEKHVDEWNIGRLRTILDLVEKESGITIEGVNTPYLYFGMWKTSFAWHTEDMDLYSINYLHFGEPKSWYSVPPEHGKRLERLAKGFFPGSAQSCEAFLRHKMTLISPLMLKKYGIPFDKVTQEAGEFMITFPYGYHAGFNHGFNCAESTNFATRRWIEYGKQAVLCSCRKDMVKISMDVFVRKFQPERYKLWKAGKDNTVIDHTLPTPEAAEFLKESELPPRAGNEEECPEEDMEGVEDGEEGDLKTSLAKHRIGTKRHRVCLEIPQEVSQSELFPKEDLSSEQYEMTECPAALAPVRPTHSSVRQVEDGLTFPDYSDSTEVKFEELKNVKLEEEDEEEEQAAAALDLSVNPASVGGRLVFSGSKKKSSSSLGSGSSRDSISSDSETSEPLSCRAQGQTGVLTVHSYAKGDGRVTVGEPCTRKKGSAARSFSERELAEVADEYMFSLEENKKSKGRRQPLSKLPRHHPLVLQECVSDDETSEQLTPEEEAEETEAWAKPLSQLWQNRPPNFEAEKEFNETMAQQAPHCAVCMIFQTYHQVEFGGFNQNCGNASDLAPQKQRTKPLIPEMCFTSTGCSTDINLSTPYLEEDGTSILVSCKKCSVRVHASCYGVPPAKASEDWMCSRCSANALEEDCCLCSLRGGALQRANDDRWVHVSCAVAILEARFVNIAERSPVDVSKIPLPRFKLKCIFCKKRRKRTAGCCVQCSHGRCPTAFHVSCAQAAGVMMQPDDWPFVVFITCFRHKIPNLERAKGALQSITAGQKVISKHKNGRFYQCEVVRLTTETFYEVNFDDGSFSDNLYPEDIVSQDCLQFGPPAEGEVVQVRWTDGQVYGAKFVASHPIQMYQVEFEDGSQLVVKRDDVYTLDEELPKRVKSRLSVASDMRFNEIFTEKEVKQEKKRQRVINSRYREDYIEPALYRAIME

[14] = biological target: T1, Lysine-specific demethylase 5A; assay: Irreversible inhibition of KDM5A ARID/PhD1 domain deletion mutant (1 to 739 residues) (unknown origin) using alpha-KG as substrate by succinate-glo demethylase assay; conditions: TDE = time-dependent effect; method in brief: as §4
[15] = biological target: T1, Lysine-specific demethylase 5A; assay: Irreversible inhibition of KDM5A ARID/PhD1 domain deletion mutant (1 to 739 residues) (unknown origin) using alpha-KG measured immediately by succinate-glo demethylase assay
Method in brief: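 Compound and KDM5A(1−739)ΔAP either without preincubation or preincubated 20 min before αKG addition; activity read by Succinate-Glo.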

[16] = biological target: T1, Lysine-specific demethylase 5A; assay: Irreversible inhibition of KDM5A ARID/PhD1 domain deletion mutant (1 to 739 residues) (unknown origin) using alpha-KG by succinate-glo demethylase assay; method in brief: as §4
[17] = biological target: T1, Lysine-specific demethylase 5A; assay: Irreversible inhibition of KDM5A ARID/PhD1 domain deletion mutant (1 to 739 residues) (unknown origin) assessed as Kinact to Ki ratio; method in brief: as §5
[18] = Metabolic stability in human BT474 cell culture media assessed as parent compound remaining at 10 uM after 24 hrs by LC-MS/MS analysis; format: physicochemical; conditions: read-out: Stability
[19] = biological target: T1, Lysine-specific demethylase 5A; assay: Irreversible inhibition of KDM5A ARID/PhD1 domain deletion mutant (1 to 739 residues) (unknown origin) using 1000 uM alpha-KG by succinate-glo demethylase assay; method in brief: as §4
[20] = Drug level in human BT474 cell culture media treated with isopropyl 2-((3-Aminophenyl)(2-(piperidin-1-yl)-ethoxy)methyl)thieno[3,2-b]pyridine-7-carboxylate at 10 uM after 24 hrs by LC-MS/MS analysis; format: physicochemical
[21] = biological target: Lysine-specific demethylase 6A (Homo sapiens, UniProt O15550); assay: Inhibition of KDM6A (880 to 1401 residues) (unknown origin) using H3 ( 21 to 44 residues) K27me3 as substrate preincubated for 15 min followed by substrate addition measured after 15 mins by FDH-coupled demethylase assay
Lysine-specific demethylase 6A, sequence (O15550 whole entry, the tested form may be a part): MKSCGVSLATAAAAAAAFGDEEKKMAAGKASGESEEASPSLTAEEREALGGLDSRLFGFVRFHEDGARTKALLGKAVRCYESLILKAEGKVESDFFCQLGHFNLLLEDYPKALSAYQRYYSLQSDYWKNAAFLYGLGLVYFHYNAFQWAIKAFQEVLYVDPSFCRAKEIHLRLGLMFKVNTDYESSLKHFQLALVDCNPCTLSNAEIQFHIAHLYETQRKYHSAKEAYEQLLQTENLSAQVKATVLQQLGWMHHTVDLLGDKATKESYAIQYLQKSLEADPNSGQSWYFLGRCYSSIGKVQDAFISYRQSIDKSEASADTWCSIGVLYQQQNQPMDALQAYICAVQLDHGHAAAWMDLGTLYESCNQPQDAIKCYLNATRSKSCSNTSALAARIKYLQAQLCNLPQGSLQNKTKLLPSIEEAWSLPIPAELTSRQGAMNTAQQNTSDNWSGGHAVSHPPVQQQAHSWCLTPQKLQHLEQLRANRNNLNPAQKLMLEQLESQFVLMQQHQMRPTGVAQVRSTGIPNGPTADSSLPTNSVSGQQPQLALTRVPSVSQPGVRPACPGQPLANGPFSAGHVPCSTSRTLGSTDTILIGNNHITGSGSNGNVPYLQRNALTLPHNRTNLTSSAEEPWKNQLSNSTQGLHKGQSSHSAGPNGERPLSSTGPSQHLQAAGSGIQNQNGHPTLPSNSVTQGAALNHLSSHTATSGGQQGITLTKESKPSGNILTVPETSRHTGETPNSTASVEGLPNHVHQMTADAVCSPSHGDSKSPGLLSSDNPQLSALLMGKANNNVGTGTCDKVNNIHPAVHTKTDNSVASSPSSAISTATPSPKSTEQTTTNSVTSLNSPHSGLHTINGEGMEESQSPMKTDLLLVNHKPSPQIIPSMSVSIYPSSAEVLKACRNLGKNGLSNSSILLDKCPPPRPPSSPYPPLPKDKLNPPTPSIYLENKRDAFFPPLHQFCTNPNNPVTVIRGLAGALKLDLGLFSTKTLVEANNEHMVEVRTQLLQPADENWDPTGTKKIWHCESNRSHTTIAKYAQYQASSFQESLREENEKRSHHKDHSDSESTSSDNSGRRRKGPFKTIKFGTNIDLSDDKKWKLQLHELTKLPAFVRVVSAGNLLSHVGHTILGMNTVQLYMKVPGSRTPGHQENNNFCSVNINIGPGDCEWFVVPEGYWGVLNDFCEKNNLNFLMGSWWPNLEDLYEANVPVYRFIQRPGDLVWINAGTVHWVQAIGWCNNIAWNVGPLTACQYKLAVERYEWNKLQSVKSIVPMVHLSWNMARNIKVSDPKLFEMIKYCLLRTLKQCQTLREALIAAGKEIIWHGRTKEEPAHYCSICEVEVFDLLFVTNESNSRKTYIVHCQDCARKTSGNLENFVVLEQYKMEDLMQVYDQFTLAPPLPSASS

[22] = biological target: T1, Lysine-specific demethylase 5A; assay: Inhibition of KDM5A ARID/PhD1 domain deletion mutant (1 to 739 residues) (unknown origin) using H3 ( 1 to 24 residues) K4me3 as substrate preincubated for 15 min followed by substrate addition measured after 15 mins by FDH-coupled demethylase assay
Homo sapiens [23] = organism: Homo sapiens; assay: Selectivity ratio of IC50 for KDM4A (1 to 350 residues) (unknown origin) to IC50 for KDM5A ARID/PhD1 domain deletion mutant (1 to 739 residues) (unknown origin)
[24] = biological target: T2, Lysine-specific demethylase 4A; assay: Inhibition of KDM4A (1 to 350 residues) (unknown origin) using H3 ( 1 to 15 residues) K9me3 as substrate preincubated for 15 min followed by substrate addition measured after 15 mins by FDH-coupled demethylase assay
[25] = biological target: T1, Lysine-specific demethylase 5A; assay: Binding affinity to KDM5A ARID/PhD1 domain deletion mutant (1 to 588 residues) (unknown origin) by ITC assay
Homo sapiens [26] = organism: Homo sapiens; assay: Selectivity ratio of IC50 for KDM5A ARID/PhD1 domain deletion mutant (1 to 739 residues) (unknown origin) to IC50 for KDM6A (880 to 1401 residues) (unknown origin)
BT-474 = assay: Growth inhibition of human BT474 cells at 0.11 to 3.5 uM measured every 4 hrs for 300 hrs by IncuCyte live cell imaging method; format: functional, cell-based
Method in brief: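 BT474 cells grown with compound; percent confluence tracked by IncuCyte live-cell imaging every 4 h over 300 h.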

SMILES | Ratio IC50 (Homo sapiens [8]) | IC50 [13] [µM] | remaining at 24 h, 10 µM [18] [%] | IC50 [21] [µM] | IC50 [22] [µM] | Ratio IC50 (Homo sapiens [23]) | IC50 [24] [µM] | Kd [25] [µM] | Ratio IC50 (Homo sapiens [26]) | further results
CCOC(=O)CCNc1cc(N2CCc3ccccc3CC2)nc(-c2ccccn2)n1 |  |  |  |  |  |  |  |  |  | inhibition [1]: Active; inhibition [2]: Active
CN(C)C/C=C/C(=O)Nc1cccc(C(OCCN2CCCCC2)c2cc3nccc(C(=O)O)c3s2)c1 (configuration not stated) | 24 | 5.3 | 60 |  |  |  |  |  |  | IC50 [3]: 0.06 µM; Activity [4]: Active; IC50 [5]: 0.36 µM; Papp [6]: < 10 nm/s; IC50 [7]: 0.18 µM; IC50 [9]: 0.11 µM; Ki [10]: 0.41 µM; Kinact [10]: 0.198 min⁻¹; inhibition [11]: Active; IC50 [12]: 0.1 µM; inhibition [14]: Tde; IC50 [15]: 0.11 µM; IC50 [16]: 1.24 µM; Ratio [17]: 8 ×10³ /M/s; IC50 [19]: 0.18 µM
Nc1cccc(C(OCCN2CCCCC2)c2cc3nccc(C(=O)O)c3s2)c1 (configuration not stated) | 8.6 | 4.2 | 93 |  |  |  |  |  |  | Activity [4]: inactive; Papp [6]: 527 nm/s; IC50 [9]: 5.4 µM; inhibition [11]: inactive; IC50 [12]: 0.7 µM; IC50 [15]: 5.5 µM; IC50 [16]: 4.9 µM; Drug metabolism [20]: Metabolite_Detected; IC50 [19]: > 100 µM
C=CS(=O)(=O)N1CCCN(c2cc(NCCC(=O)O)nc(-c3ccccn3)n2)CC1 |  |  |  | 55 | 83 | 3.2 to 3.6 | 290 | 9 | 1.5 to 1.8 | 
CN1CCCC1CCOC(c1cc2nccc(C(=O)O)c2s1)c1ccccc1Cl (configuration not stated) | 7 | 2.2 |  |  |  |  |  | 0.26 |  | 
C=CC(=O)N1CCCN(c2cc(NCCC(=O)O)nc(-c3ccccn3)n2)CC1 |  |  |  | 39 | 71 | 3.2 to 3.6 | 230 | 6 | 1.5 to 1.8 | 
O=C(O)CCNc1cc(N2CCc3ccccc3CC2)nc(-c2ccccn2)n1 |  |  |  | 69 | 110 | 3.2 to 3.6 | 400 | 12 | 1.5 to 1.8 | 
CN1CCCC1CCOC(c1cc2nccc(C(=O)O)c2[nH]1)c1ccccc1Cl (configuration not stated) |  |  |  |  |  |  |  | 0.15 |  | 
CC(C)OC(=O)c1ccnc2cc(C(OCCN3CCCCC3)c3cccc(N)c3)sc12 (configuration not stated) |  |  | 75 |  |  |  |  |  |  | Peff [6]: 10180 nm/s; growth inhibition (GI) (BT-474): Active
